Active and inactive are the calls of the source. The rule behind the calls is not given here.
Tests used:
Neutrophil [1] = assay: Induction of apoptosis in mouse bone marrow neutrophils assessed as early apoptotic cells at 10 uM measured after 4 hrs by Annexin V-FITC/propidium iodide staining-based flow cytometry (reference value: 3.49 %); type: cell-based
Mus musculus [2] = assay: Antiinflammatory activity in C57BL/6 mouse assessed as reduction in IL1-beta release in peritoneal cavity at 10 mg/kg, sc dosed 30 mins prior mBSA challenge measured after 3 hrs post mBSA challenge by ELISA
Mus musculus [3] = assay: Antiinflammatory activity in C57BL/6 mouse assessed as reduction in CXCL1/KC release in peritoneal cavity at 10 mg/kg, sc dosed 30 mins prior mBSA challenge measured after 3 hrs post mBSA challenge by ELISA; type: functional, organism-based
Procedure, shortened: (§1)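 Male SPF C57BL/6 mice (20−22 g) given sc vehicle or test agent 30 min before ip LPS (300 ng/cavity, in saline) or mBSA (30 μg/cavity) in mBSA-immunized mice. Peritoneal fluid collected after 1.5 or 3 h. TNF-α, IL-1β, CXCL1/KC and CXCL2/MIP-2 measured by ELISA, expressed as pg/mL. Mean ± SEM, n = 4−5, Tukey's test.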

Neutrophil [4] = assay: Reduction of calcium influx in CXCL2/MIP2-induced mouse bone marrow neutrophils at 10 uM measured after 30 mins by Fluo 3-AM dye-based analysis; type: functional, cell-based
Procedure, shortened: (§2)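 Bone marrow neutrophils (1 × 10^6/mL) loaded with Fluo 3-AM for 40 min at 37 °C, 5% CO2, then incubated 30 min with 10 μM. Plated at 2 × 10^5 cells/well. CXCL2/MIP-2 (30 ng/mL) or LTB4 added automatically in a FlexStation 3 microplate reader and calcium influx fluorescence recorded.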

Mus musculus [5] = assay: Antiinflammatory activity in C57BL/6 mouse assessed as reduction in CXCL1/KC release in peritoneal cavity at 10 mg/kg, sc dosed 30 mins prior LPS challenge measured after 3 hrs post LPS challenge by ELISA; type: functional, organism-based; procedure, shortened: as §1
Mus musculus [6] = assay: Antiinflammatory activity in C57BL/6 mouse assessed as reduction in mBSA-induced neutrophil migration in peritoneal activity at 1 to 10 mg/kg, sc dosed 21 days after immunization 15 mins prior to mBSA challenge measured after 6 hrs post mBSA challenge using Neubauer chamber by cell counting method
[7] = Induction of apoptosis in mouse bone marrow macrophages assessed as late apoptotic cells at 10 uM measured after 4 hrs by Annexin V-FITC/propidium iodide staining-based flow cytometry (reference value: 2.29 %); type: cell-based; settings: bmdm
[8] = Induction of apoptosis in mouse bone marrow neutrophils assessed as viable cells at 10 uM measured after 4 hrs by Annexin V-FITC/propidium iodide staining-based flow cytometry (reference value: 90.8 %); type: cell-based, Neutrophil; settings: read-out: Activity
Mus musculus [9] = species: Mus musculus; assay: Reduction in LTB4-induced chemotaxis in mouse bone marrow neutrophils at 3 and 10 uM pre-treated for 30 mins prior LTB4-challenge measured after 60 mins using Boyden's chamber by chemotaxis assay; type: functional
Procedure, shortened: (§3)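 Percoll-isolated bone marrow neutrophils (1 × 10^6 cells/mL) pre-incubated 30 min at 37 °C, 5% CO2 (1, 3 or 10 μM). Boyden chamber with 5-μm membrane; CXCL2/MIP-2 30 ng/mL or LTB4 in 0.01% RPMI-BSA as chemoattractant, RPMI-BSA as negative control. Migration 60 min. Panotic-stained cells averaged over 5 fields at 1000×; triplicate, n = 3−4.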

Mus musculus [10] = assay: Antiinflammatory activity in specific-pathogen free C57BL/6 mouse assessed as reduction in LPS-induced neutrophil migration in peritoneal activity at 10 mg/kg, sc dosed 15 mins prior LPS challenge measured after 6 hrs post LPS challenge by optical microscopic analysis; type: functional, organism-based
Procedure, shortened: (§4)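 Wild-type C57BL/6 or iNOS−/− male mice dosed sc (10 mg/kg), then ip LPS (300 ng/cavity) 15 min later. Killed at 6 h; peritoneal cavity washed. Total and differential cell counts done. Mean ± SEM, n = 4−5, Tukey's test.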

Neutrophil [11] = assay: Induction of apoptosis in mouse bone marrow neutrophils assessed as necrotic cells at 10 uM measured after 4 hrs by Annexin V-FITC/propidium iodide staining-based flow cytometry (reference value: 0.898 %); type: cell-based
Mus musculus [12] = assay: Antiinflammatory activity in C57BL/6 mouse assessed as reduction in LPS-induced leukocyte rolling in mesenteric venules at 10 mg/kg, dosed 30 mins prior LPS-challenge measured by intravital microscopy
Mus musculus [13] = assay: Antiinflammatory activity in C57BL/6 mouse assessed as reduction in LPS-induced leukocyte adhesion in mesenteric venules at 10 mg/kg, sc dosed 30 mins prior LPS-challenge measured after 2 to 4 hrs post LPS challenge by intravital microscopy; type: functional, organism-based
Procedure, shortened: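 Mice dosed sc 30 min before ip LPS (300 ng/cavity). Animals anesthetized 2 or 4 h after the stimulus and mesentery exposed on a 37 °C thermostatted plate. Post-capillary venules of 10−18 μm diameter imaged. Rolling leukocytes counted over 10 min; cells stationary >30 s scored adherent. Five fields per animal. Mean ± SEM, n = 4−5.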

[14] = Induction of apoptosis in mouse bone marrow macrophages assessed as early apoptotic cells at 10 uM measured after 4 hrs by Annexin V-FITC/propidium iodide staining-based flow cytometry (reference value: 5.03 %); type: cell-based; settings: bmdm
Mus musculus [15] = assay: Antiinflammatory activity in C57BL/6 mouse assessed as reduction in CXCL2/MIP-2 release in peritoneal cavity at 10 mg/kg, sc dosed 30 mins prior mBSA challenge measured after 3 hrs post mBSA challenge by ELISA; type: functional, organism-based; procedure, shortened: as §1
[16] = Induction of apoptosis in mouse bone marrow macrophages assessed as viable cells at 10 uM measured after 4 hrs by Annexin V-FITC/propidium iodide staining-based flow cytometry (reference value: 92 %); type: cell-based, BMDM; settings: read-out: Activity
BMDM [17] = assay: Antiinflammatory activity in LPS-stimulated mouse bone marrow macrophages assessed as reduction in CXCL2/MIP-2 release at 1 to 10 uM pre-incubated for 30 mins prior LPS challenge measured after 4 hrs by ELISA; type: functional, cell-based
Procedure, shortened: (§5)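 Femur/tibia bone marrow cells differentiated 7 days at 37 °C, 5% CO2 in RPMI with 10% FBS, penicillin, L-glutamine and 20% L929 supernatant. Macrophages seeded at 2 × 10^5/well and adhered 2 h. Pre-treated 30 min (1, 3 or 10 μM), then LPS 10 ng/mL for 4 h. Supernatant CXCL1/KC and CXCL2/MIP-2 measured by ELISA (pg/mL).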

[18] = Induction of apoptosis in mouse bone marrow macrophages assessed as necrotic cells at 10 uM measured after 4 hrs by Annexin V-FITC/propidium iodide staining-based flow cytometry (reference value: 0.69 %); type: cell-based; settings: bmdm
BMDM [19] = assay: Antiinflammatory activity in LPS-stimulated mouse bone marrow macrophages assessed as reduction in CXCL1/KC release at 1 to 10 uM pre-incubated for 30 mins prior LPS challenge measured after 4 hrs by ELISA; type: functional, cell-based; procedure, shortened: as §5
Neutrophil [20] = assay: Effect on CXCR2 expression in mouse bone marrow neutrophils at 10 uM measured after 1.5 hrs by flow cytometric analysis; type: functional, cell-based
Procedure, shortened: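 Percoll-isolated (72%/65%) bone marrow neutrophils (1 × 10^6 cells/mL, ~95% pure) incubated 1.5 h with 10 μM. Stained 20 min at 4 °C with APC-anti-Ly6G (1:200) and PE-anti-CXCR2 (1:50). Fixed in PBS/2% formaldehyde; two-color flow cytometry. Mean ± SEM, n = 3−4.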

Neutrophil [21] = assay: Induction of apoptosis in mouse bone marrow neutrophils assessed as late apoptotic cells at 10 uM measured after 4 hrs by Annexin V-FITC/propidium iodide staining-based flow cytometry (reference value: 4.8 %); type: cell-based
Mus musculus [22] = assay: Antiinflammatory activity in iNOS-/- mouse assessed as reduction in LPS-induced neutrophil migration in peritoneal activity at 10 mg/kg, sc dosed 15 mins prior LPS challenge measured after 6 hrs post LPS challenge by optical microscopic analysis; type: functional, organism-based; procedure, shortened: as §4
Neutrophil [23] = assay: Reduction of calcium influx in LTB4-induced mouse bone marrow neutrophils at 10 uM measured after 30 mins by Fluo 3-AM dye-based analysis; type: functional, cell-based; procedure, shortened: as §2
Mus musculus [24] = assay: Antiinflammatory activity in C57BL/6 mouse assessed as reduction in TNFalpha release in peritoneal cavity at 10 mg/kg, sc dosed 30 mins prior LPS challenge measured after 1.5 hrs post LPS challenge by ELISA
Mus musculus [25] = assay: Antiinflammatory activity in C57BL/6 mouse assessed as reduction in LPS-induced neutrophil migration in peritoneal activity at 1 to 10 mg/kg, sc dosed 30 mins prior LPS challenge measured after 6 hrs post LPS challenge using Neubauer chamber by optical microscopic analysis; type: functional, organism-based
Procedure, shortened: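 Male SPF C57BL/6 mice (20−22 g) dosed sc (1, 3 or 10 mg/kg) 30 min before ip LPS (300 ng/cavity). Killed at 6 h; cavity washed with 3 mL PBS/1 mM EDTA. Total cells counted in a Neubauer chamber; differential count of 100 cells on Panotic-stained cytospins at 1000×. Neutrophils per cavity, mean ± SEM, n = 4−5.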

Mus musculus [26] = assay: Antiinflammatory activity in C57BL/6 mouse assessed as reduction in CXCL2/MIP-2 release in peritoneal cavity at 10 mg/kg, sc dosed 30 mins prior LPS challenge measured after 3 hrs post LPS challenge by ELISA; type: functional, organism-based; procedure, shortened: as §1
Neutrophil [27] = assay: Reduction in CXCL2/MIP2-induced chemotaxis in mouse bone marrow neutrophils at 3 and 10 uM pre-treated for 30 mins prior CXCL2/MIP2-challenge measured after 60 mins using Boyden's chamber by chemotaxis assay; type: functional, cell-based; procedure, shortened: as §3

With `COc1ccc([C@H]2COc3cc(O)ccc3C2)c(O)c1` the Activity (Neutrophil [1]) was 2.93%, the Activity (Mus musculus [2]) was “inactive” and the Activity (Mus musculus [3]) was “Active”. For the same compound, the Activity (Neutrophil [4]) was “Active”, the Activity (Mus musculus [5]) was “Active” and the Activity (Mus musculus [6]) was “Active”. For the same compound, the Activity [7] was 3.35%, the viability at 4 h, 10 µM [8] was 93.8% and the Activity (Mus musculus [9]) was “Active”. The Activity (Mus musculus [10]) was “Active”, the Activity (Neutrophil [11]) was 0.546% and the Activity (Mus musculus [12]) was “Active”. The Activity (Mus musculus [13]) was “Active”, the Activity [14] was 6.62% and the Activity (Mus musculus [15]) was “Active”. The viability at 4 h, 10 µM [16] was 89%, the Activity (BMDM [17]) was “Active” and the Activity [18] was 1.03%. For the same compound, the Activity (BMDM [19]) was “Active”, the Activity (Neutrophil [20]) was “inactive” and the Activity (Neutrophil [21]) was 2.72%. The Activity (Mus musculus [22]) was “Active”, the Activity (Neutrophil [23]) was “Active” and the Activity (Mus musculus [24]) was “inactive”. The Activity (Mus musculus [25]) was “Active”, the Activity (Mus musculus [26]) was “Active” and the Activity (Neutrophil [27]) was “Active”.
